Here are results for one compound from ChEMBL document CHEMBL3286380, “Design and synthesis of lupeol analogues and their glucose uptake stimulatory effect in L6 skeletal muscle cells” (Bioorg Med Chem Lett, 2014).

One experiment concerns 3T3-L1. Description: Potentiation of insulin-stimulated 2-[3H]-deoxyglucose uptake in mouse 3T3L1 cells at 10 uM treated for 16 hrs followed by incubation for 3 hrs in serum free medium and insulin stimulation for 20 mins by scintillation counting analysis. Type of experiment: functional, cell-based. In a few lines:
(§1)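 Cells (L6 myotubes, 3T3-L1 adipocytes or HepG2 hepatic cells) treated with compound (10 µM) for 16 h, last 3 h serum-free, with or without insulin (100 nM, 20 min) before glucose uptake. Reported as fold stimulation over basal control; mean ± SE of three independent experiments, each in triplicate.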

Experiment [1] relates to L6. Description: Potentiation of insulin-stimulated 2-[3H]-deoxyglucose uptake in rat L6 cells at 10 uM treated for 16 hrs followed by incubation for 3 hrs in serum free medium and insulin stimulation for 20 mins by scintillation counting analysis. Type of experiment: functional, cell-based. In a few lines: as §1
In experiment [2] the test system is L6. The experiment is described as follows: Increase in 2-[3H]-deoxyglucose uptake in rat L6 cells after 16 hrs by scintillation counting analysis. It is filed as functional, cell-based. The method, boiled down: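 Dose–response in L6 myotubes: vehicle (DMSO) or compound at 5, 10, 25 µM for 16 h before glucose uptake measurement; rosiglitazone 10 µM as positive control. Expressed as fold stimulation over control; mean ± SE of three independent experiments, each in triplicate.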

In experiment [3] the target is T1, Solute carrier family 2, facilitated glucose transporter member 4 (Rattus norvegicus) (UniProt P19357).
T1 sequence (whole entry): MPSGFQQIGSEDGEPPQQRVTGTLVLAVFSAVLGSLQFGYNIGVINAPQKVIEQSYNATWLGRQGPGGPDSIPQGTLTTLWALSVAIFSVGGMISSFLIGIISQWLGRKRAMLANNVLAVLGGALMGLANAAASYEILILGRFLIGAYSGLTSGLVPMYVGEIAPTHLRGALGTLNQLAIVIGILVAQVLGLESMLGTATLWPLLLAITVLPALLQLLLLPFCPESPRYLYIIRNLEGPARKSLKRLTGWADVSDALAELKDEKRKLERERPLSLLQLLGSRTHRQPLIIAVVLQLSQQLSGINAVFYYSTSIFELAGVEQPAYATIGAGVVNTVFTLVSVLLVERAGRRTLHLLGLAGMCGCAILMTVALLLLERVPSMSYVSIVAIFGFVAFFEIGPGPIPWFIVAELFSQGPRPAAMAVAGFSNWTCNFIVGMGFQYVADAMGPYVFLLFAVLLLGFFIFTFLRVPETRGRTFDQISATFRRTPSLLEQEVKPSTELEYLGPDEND
Description: Induction of GLUT4 translocation to cell surface in rat L6-GLUT4myc cells at 10 uM treated for 16 hrs followed by incubation for 3 hrs in serum free medium and insulin stimulation for 20 mins. Type of experiment: cell-based. In a few lines: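 L6-GLUT4myc myotubes given compound (10 µM) for 16 h, the final 3 h in serum-free medium; a subset stimulated with insulin (100 nM) for 20 min before measuring surface GLUT4myc. Fold over basal control; mean ± SE, three independent experiments in triplicate.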

A further experiment has as its system HepG2. Description: Potentiation of insulin-stimulated 2-[3H]-deoxyglucose uptake in human HepG2 cells at 10 uM treated for 16 hrs followed by incubation for 3 hrs in serum free medium and insulin stimulation for 20 mins by scintillation counting analysis. Type of experiment: functional, cell-based. The method, boiled down:
as §1

The test system of experiment [4] is L6. The experiment is described as follows: Increase in 2-[3H]-deoxyglucose uptake in rat L6 cells at 10 uM after 16 hrs by scintillation counting analysis relative to lupeol. Type of experiment: functional.
In experiment [5] the target is 5'-AMP-activated protein kinase catalytic subunit alpha-1 (Rattus norvegicus) (UniProt P54645). The experiment is described as follows: Effect on AMPK-alpha phosphorylation at Thr-172 residue in rat L6 cells at 10 uM after 16 hrs by immunoblot analysis. It is filed as cell-based. In a few lines:
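L6 myotubes exposed to compound (10 µM) for 16 h, then lysed; western blot for phospho-AMPK (Thr-172), quantified by densitometry relative to total AMPK. Mean ± SEM of three independent experiments.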

The subject of experiment [6] is L6. Description: Increase in 2-[3H]-deoxyglucose uptake in rat L6 cells at 10 uM after 16 hrs by scintillation counting analysis (reference value: 0%). It is filed as functional.

Structures are written as SMILES. Activity calls are given as the source filed them. The calls are words filed in the database; no cut-off is given here.

Sequence of 5'-AMP-activated protein kinase catalytic subunit alpha-1 (Rattus norvegicus) (P54645 whole entry): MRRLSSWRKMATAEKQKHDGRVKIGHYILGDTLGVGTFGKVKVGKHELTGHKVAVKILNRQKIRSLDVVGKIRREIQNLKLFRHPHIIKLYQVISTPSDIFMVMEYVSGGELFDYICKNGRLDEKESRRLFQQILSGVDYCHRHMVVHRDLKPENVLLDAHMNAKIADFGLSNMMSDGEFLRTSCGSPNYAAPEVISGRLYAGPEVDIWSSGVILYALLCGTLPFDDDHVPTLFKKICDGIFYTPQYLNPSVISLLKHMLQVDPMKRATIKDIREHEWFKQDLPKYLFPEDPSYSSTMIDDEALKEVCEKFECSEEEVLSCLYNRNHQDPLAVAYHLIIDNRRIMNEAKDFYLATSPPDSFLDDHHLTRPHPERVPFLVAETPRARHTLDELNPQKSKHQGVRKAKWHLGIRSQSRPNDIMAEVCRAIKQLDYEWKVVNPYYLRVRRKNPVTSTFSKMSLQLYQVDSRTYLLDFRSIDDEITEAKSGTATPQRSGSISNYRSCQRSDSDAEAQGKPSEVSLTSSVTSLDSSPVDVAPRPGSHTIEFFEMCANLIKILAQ

As a reminder, the EC50 is the concentration giving half of the maximal effect. Low values mean an effect from little substance, high ones a need for much substance. On to `C=C(C=O)[C@@H]1CC[C@]2(C)CC[C@]3(C)[C@H](CC[C@@H]4[C@@]5(C)CC[C@H](OC(C)=O)C(C)(C)[C@@H]5CC[C@]43C)[C@@H]12`, for which the outcome (with 3T3-L1; in the experiment with L6 [1]; in experiment [3]; in the experiment with HepG2) was Active. Besides, the Activity result in the experiment with L6 [2] is “Dose-dependent effect”; with L6 [6], 114.1%. It took 5.2 µM to reach a half-maximal effect in the experiment on L6 [2] (EC50). Also, the “fold change (FC)” value in the experiment on L6 [4] is reported as 4.5. Also, the result in experiment [5] was inactive.
